In ChEMBL document CHEMBL4265940, “Synthesis of scutellarein derivatives with antiproliferative activity and selectivity through the intrinsic pathway” (Eur J Med Chem, 2018):
Active and inactive are the calls of the source. The calls are words filed in the database; no cut-off is given here.

What was measured:
A549 = test: Antiproliferative activity against human A549 cells after 72 hrs by MTT assay; assay type: functional, cell-based; settings: A549, 72 h
Outline: (§1)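 Log-phase tumour cells seeded and held 24 h at 37 °C in humidified 5% CO2, then exposed to test agents for 72 h. MTT (5 mg/mL stock) added for a further 4 h, formazan dissolved in DMSO with 10 min shaking at room temperature, optical density read, IC50 calculated.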

MCF7 [1] = test: Antiproliferative activity against human MCF7 cells after 72 hrs by MTT assay; assay type: functional, cell-based; settings: MCF7, 72 h; outline: as §1
L02 = test: Cytotoxicity against human LO2 cells assessed as decrease in cell viability after 72 hrs by MTT assay; assay type: cell-based; settings: L02, 72 h
Outline: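 L-O2 normal human liver cells tested for growth inhibition by MTT. Formazan was dissolved in DMSO and optical density read. IC50 values were derived.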

Bel-7402 = test: Antiproliferative activity against human Bel7402 cells after 72 hrs by MTT assay; assay type: functional, cell-based; settings: Bel-7402, 72 h; outline: as §1
MCF7 [2] = test: Induction of mitochondrial membrane depolarization in human MCF7 cells assessed as collapse of mitochondrial membrane potential at 0.75 uM after 48 hrs by JC-1 staining based flow cytometry (reference value: 1.61%); assay type: functional
Outline: (§2)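 Log-phase MCF-7 cells treated at 0, 0.75, 1.5 and 3 µM for 48 h, washed with PBS, then stained with JC-1 in the dark per kit instructions. The percentage of cells with collapsed membrane potential was measured by flow cytometry relative to untreated control.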

MCF7 [3] = test: Induction of apoptosis in human MCF7 cells assessed as late apoptotic cells at 3 uM after 48 hrs by Annexin V-FITC/PI staining based flow cytometry (reference value: 1.99%); assay type: functional
MCF7 [4] = test: Induction of apoptosis in human MCF7 cells after 48 hrs by Annexin V-FITC/PI staining based flow cytometry; assay type: functional, cell-based
MCF7 [5] = test: Induction of apoptosis in human MCF7 cells assessed as downregulation of Bcl-2 after 48 hrs by Western blot analysis; assay type: functional, cell-based
Outline: (§3)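 MCF-7 cells treated 48 h at 0, 0.75, 1.5 and 3 µM, lysed, and spun at 14000 g for 10 min at 4 °C. Protein was measured by BCA and 25 µg lysate run on 12% SDS-PAGE, then transferred to nitrocellulose and blocked with 5% milk. Blots were probed overnight at 4 °C with monoclonal antibodies to Bcl-2, Bax, cyto-c, caspase-9, caspase-3 and GAPDH, with ECL detection.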

MCF7 [6] = test: Cell cycle arrest in human MCF7 cells assessed as accumulation at G1 phase at 0.75 uM after 48 hrs by propidium iodide staining based flow cytometry (reference value: 41.49%); assay type: functional
MCF7 [7] = test: Induction of mitochondrial membrane depolarization in human MCF7 cells assessed as collapse of mitochondrial membrane potential at 3 uM after 48 hrs by JC-1 staining based flow cytometry (reference value: 1.61%); assay type: functional; outline: as §2
MCF7 [8] = test: Cell cycle arrest in human MCF7 cells assessed as accumulation at G2/M phase at 3 uM after 48 hrs by propidium iodide staining based flow cytometry (reference value: 22.40%); assay type: functional
MCF7 [9] = test: Cell cycle arrest in human MCF7 cells assessed as accumulation at G2/M phase at 1.5 uM after 48 hrs by propidium iodide staining based flow cytometry (reference value: 22.40%); assay type: functional
MCF7 [10] = test: Cell cycle arrest in human MCF7 cells assessed as accumulation at G1 phase at 1.5 uM after 48 hrs by propidium iodide staining based flow cytometry (reference value: 41.49%); assay type: functional
MCF7 [11] = test: Induction of apoptosis in human MCF7 cells assessed as viable cells at 1.5 uM after 48 hrs by Annexin V-FITC/PI staining based flow cytometry (reference value: 93.72%); assay type: functional; settings: MCF7, 48 h, read-out: Activity
MCF7 [12] = test: Induction of mitochondrial membrane depolarization in human MCF7 cells assessed as collapse of mitochondrial membrane potential at 1.5 uM after 48 hrs by JC-1 staining based flow cytometry (reference value: 1.61%); assay type: functional; outline: as §2
MCF7 [13] = test: Induction of apoptosis in human MCF7 cells assessed as necrotic cells at 1.5 uM after 48 hrs by Annexin V-FITC/PI staining based flow cytometry (reference value: 0.19%); assay type: functional
MCF7 [14] = test: Induction of apoptosis in human MCF7 cells assessed as early apoptotic cells at 3 uM after 48 hrs by Annexin V-FITC/PI staining based flow cytometry (reference value: 4.10%); assay type: functional
MCF7 [15] = test: Induction of apoptosis in human MCF7 cells assessed as necrotic cells at 3 uM after 48 hrs by Annexin V-FITC/PI staining based flow cytometry (reference value: 0.19%); assay type: functional
MCF7 [16] = test: Induction of apoptosis in human MCF7 cells assessed as increase in caspase-9 level at 0.75 to 3 uM after 48 hrs by Western blot analysis; assay type: functional, cell-based; outline: as §3
MCF7 [17] = test: Induction of apoptosis in human MCF7 cells assessed as late apoptotic cells at 0.75 uM after 48 hrs by Annexin V-FITC/PI staining based flow cytometry (reference value: 1.99%); assay type: functional
MCF7 [18] = test: Induction of mitochondrial membrane depolarization in human MCF7 cells after 48 hrs by JC-1 staining based flow cytometry; assay type: functional, cell-based; outline: as §2
MCF7 [19] = test: Induction of apoptosis in human MCF7 cells assessed as early apoptotic cells at 0.75 uM after 48 hrs by Annexin V-FITC/PI staining based flow cytometry (reference value: 4.10%); assay type: functional
MCF7 [20] = test: Induction of apoptosis in human MCF7 cells assessed as necrotic cells at 0.75 uM after 48 hrs by Annexin V-FITC/PI staining based flow cytometry (reference value: 0.19%); assay type: functional
MCF7 [21] = test: Cell cycle arrest in human MCF7 cells assessed as accumulation at S phase at 0.75 uM after 48 hrs by propidium iodide staining based flow cytometry (reference value: 36.11%); assay type: functional
MCF7 [22] = test: Cell cycle arrest in human MCF7 cells assessed as accumulation at S phase at 1.5 uM after 48 hrs by propidium iodide staining based flow cytometry (reference value: 36.11%); assay type: functional
MCF7 [23] = test: Cell cycle arrest in human MCF7 cells assessed as accumulation at G1 phase after 48 hrs by propidium iodide staining based flow cytometry; assay type: functional
MCF7 [24] = test: Induction of apoptosis in human MCF7 cells assessed as viable cells at 0.75 uM after 48 hrs by Annexin V-FITC/PI staining based flow cytometry (reference value: 93.72%); assay type: functional; settings: MCF7, 48 h, read-out: Activity
MCF7 [25] = test: Cell cycle arrest in human MCF7 cells assessed as accumulation at G2/M phase at 0.75 uM after 48 hrs by propidium iodide staining based flow cytometry (reference value: 22.40%); assay type: functional
MCF7 [26] = test: Induction of apoptosis in human MCF7 cells assessed as late apoptotic cells at 1.5 uM after 48 hrs by Annexin V-FITC/PI staining based flow cytometry (reference value: 1.99%); assay type: functional
MCF7 [27] = test: Induction of apoptosis in human MCF7 cells assessed as upregulation of Bax after 48 hrs by Western blot analysis; assay type: functional, cell-based; outline: as §3
MCF7 [28] = test: Induction of apoptosis in human MCF7 cells assessed as early apoptotic cells at 1.5 uM after 48 hrs by Annexin V-FITC/PI staining based flow cytometry (reference value: 4.10%); assay type: functional
MCF7 [29] = test: Induction of apoptosis in human MCF7 cells assessed as increase in cytochrome c release at 0.75 to 3 uM after 48 hrs by Western blot analysis; assay type: functional, cell-based; outline: as §3
MCF7 [30] = test: Cell cycle arrest in human MCF7 cells assessed as accumulation at S phase at 3 uM after 48 hrs by propidium iodide staining based flow cytometry (reference value: 36.11%); assay type: functional
MCF7 [31] = test: Cell cycle arrest in human MCF7 cells assessed as accumulation at G1 phase at 3 uM after 48 hrs by propidium iodide staining based flow cytometry (reference value: 41.49%); assay type: functional
MCF7 [32] = test: Induction of apoptosis in human MCF7 cells assessed as increase in caspase-3 level at 0.75 to 3 uM after 48 hrs by Western blot analysis; assay type: functional, cell-based; outline: as §3
MCF7 [33] = test: Induction of apoptosis in human MCF7 cells assessed as viable cells at 3 uM after 48 hrs by Annexin V-FITC/PI staining based flow cytometry (reference value: 93.72%); assay type: functional; settings: MCF7, 48 h, read-out: Activity

SMILES: COc1cc2oc(-c3ccc(OCCCCOC(=O)c4ccc(N(CCCl)CCCl)cc4)cc3)cc(=O)c2c(O)c1OC
- IC50 (A549): 47.3 µM
- IC50 (MCF7 [1]): > 50 µM
- IC50 (L02): > 50 µM
- IC50 (Bel-7402): 25.7 µM

SMILES: O=c1[nH]cc(F)c(=O)[nH]1 [FLUOROURACIL]
- IC50 (A549): 2.05 µM
- IC50 (MCF7 [1]): 27.9 µM
- IC50 (Bel-7402): 18.7 µM

SMILES: O=C(OCCCOc1ccc(-c2cc(=O)c3c(O)c(O)c(O)cc3o2)cc1)c1ccc(N(CCCl)CCCl)cc1
- IC50 (A549): > 50 µM
- Activity (MCF7 [2]): 19.61%
- Activity (MCF7 [3]): 26.73%
- Activity (MCF7 [4]): Dose-dependent effect
- Activity (MCF7 [5]): Dose-dependent effect
- Activity (MCF7 [6]): 44.16%
- Activity (MCF7 [7]): 64.8%
- Activity (MCF7 [8]): 11.47%
- IC50 (MCF7 [1]): 1.5 µM
- Activity (MCF7 [9]): 18.56%
- Activity (MCF7 [10]): 50.99%
- viability at 1.5 µM (MCF7 [11]): 68.8%
- Activity (MCF7 [12]): 43.48%
- Activity (MCF7 [13]): 1.85%
- Activity (MCF7 [14]): 38.48%
- Activity (MCF7 [15]): 3.26%
- Activity (MCF7 [16]): Active
- IC50 (L02): > 50 µM
- Activity (MCF7 [17]): 3.92%
- Activity (MCF7 [18]): Dose-dependent effect
- Activity (MCF7 [19]): 12.07%
- Activity (MCF7 [20]): 0.17%
- Activity (MCF7 [21]): 34.67%
- Activity (MCF7 [22]): 30.44%
- Activity (MCF7 [23]): Dose-dependent effect
- viability at 0.75 µM (MCF7 [24]): 83.8%
- Activity (MCF7 [25]): 21.17%
- Activity (MCF7 [26]): 9.46%
- Activity (MCF7 [27]): Dose-dependent effect
- IC50 (Bel-7402): 7.96 µM
- Activity (MCF7 [28]): 19.85%
- Activity (MCF7 [29]): Active
- Activity (MCF7 [30]): 29.04%
- Activity (MCF7 [31]): 59.49%
- Activity (MCF7 [32]): Active
- viability at 3 µM (MCF7 [33]): 31.5%

SMILES: O=C(O)CCCc1ccc(N(CCCl)CCCl)cc1 [CHLORAMBUCIL]
- IC50 (A549): > 50 µM
- IC50 (MCF7 [1]): > 50 µM
- IC50 (L02): > 50 µM
- IC50 (Bel-7402): > 50 µM

SMILES: O=C(OCCCCOc1ccc(-c2cc(=O)c3c(O)c4c(cc3o2)OCCO4)cc1)c1ccc(N(CCCl)CCCl)cc1
- IC50 (A549): > 50 µM
- IC50 (MCF7 [1]): > 50 µM
- IC50 (L02): > 50 µM
- IC50 (Bel-7402): 37.6 µM

SMILES: COc1cc2oc(-c3ccc(OCCCOC(=O)c4ccc(N(CCCl)CCCl)cc4)cc3)cc(=O)c2c(O)c1OC
- IC50 (A549): > 50 µM
- IC50 (MCF7 [1]): > 50 µM
- IC50 (L02): > 50 µM
- IC50 (Bel-7402): 27.8 µM

SMILES: O=C(OCCCOc1ccc(-c2cc(=O)c3c(O)c4c(cc3o2)OCCO4)cc1)c1ccc(N(CCCl)CCCl)cc1
- IC50 (A549): 44.5 µM
- IC50 (MCF7 [1]): 45 µM
- IC50 (L02): > 50 µM
- IC50 (Bel-7402): > 50 µM

SMILES: O=C(OCCCCCOc1ccc(-c2cc(=O)c3c(O)c(O)c(O)cc3o2)cc1)c1ccc(N(CCCl)CCCl)cc1
- IC50 (A549): 23.5 µM
- IC50 (MCF7 [1]): 4.78 µM
- IC50 (L02): > 50 µM
- IC50 (Bel-7402): 4.59 µM

SMILES: O=C(OCCCCCOc1ccc(-c2cc(=O)c3c(O)c4c(cc3o2)OCCO4)cc1)c1ccc(N(CCCl)CCCl)cc1
- IC50 (A549): > 50 µM
- IC50 (MCF7 [1]): 34.7 µM
- IC50 (L02): > 50 µM
- IC50 (Bel-7402): 45.7 µM

SMILES: O=C(OCCCCOc1ccc(-c2cc(=O)c3c(O)c(O)c(O)cc3o2)cc1)c1ccc(N(CCCl)CCCl)cc1
- IC50 (A549): 21.5 µM
- IC50 (MCF7 [1]): 3.55 µM
- IC50 (L02): > 50 µM
- IC50 (Bel-7402): 9.07 µM

SMILES: COc1cc2oc(-c3ccc(OCCCCCOC(=O)c4ccc(N(CCCl)CCCl)cc4)cc3)cc(=O)c2c(O)c1OC
- IC50 (A549): > 50 µM
- IC50 (MCF7 [1]): > 50 µM
- IC50 (L02): > 50 µM
- IC50 (Bel-7402): 32.5 µM
